Shown are actives, neighbours in structure and some others; about 2.5% of the full set was active somewhere.
SENP6 inh = SENP6 protease inhibitors, primary screen, biochemical, luminescence, uHTS; Sentrin-specific protease 6 (Homo sapiens), Q9GZR1; Recombinant SENP6 catalytic domain, aminoluciferin luminescence; inhibition, % at 10 µM; 330,000 compounds, 1.8% hits; AID 2599, 2010;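 active = inhibition above about 50% at the single tested dose, limit read from the data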;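 also: plate controls were DMSO wells with enzyme for no effect and DMSO wells lacking enzyme for full effect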
SENP7 inh = SENP7 protease inhibitors, primary screen, biochemical, luminescence, uHTS. recombinant SENP7, Z-RLRGG-aminoluciferin luminescence, 40 min. 330,000 compounds, 1.5% hits. AID 434973, 2010. inhibition, % at 5 µM;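 active = inhibition above about 50% at the single test dose, limit read from the data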;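 also: plate controls were DMSO with enzyme for no effect and no enzyme buffer wells for full effect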
Target sequence (Q9BQF6 706-1050 limits assumed): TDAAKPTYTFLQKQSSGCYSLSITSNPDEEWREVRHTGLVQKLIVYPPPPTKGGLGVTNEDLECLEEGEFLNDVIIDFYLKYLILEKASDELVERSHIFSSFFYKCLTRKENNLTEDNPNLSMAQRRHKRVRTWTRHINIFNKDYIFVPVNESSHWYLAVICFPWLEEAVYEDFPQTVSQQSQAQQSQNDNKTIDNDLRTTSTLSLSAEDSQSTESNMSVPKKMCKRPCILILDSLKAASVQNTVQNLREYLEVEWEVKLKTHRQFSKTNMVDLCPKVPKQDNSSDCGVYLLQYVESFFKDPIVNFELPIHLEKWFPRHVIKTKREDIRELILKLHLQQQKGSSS
SENP8 block-1 = human SENP8 protease inhibitors, primary screen, biochemical, fluorescence, Nedd8 protein substrate, uHTS | 360,000 compounds, 0.64% hits | inhibition, % at 20 µM | recombinant SENP8 | AID 602440, 2012; in the data active = inhibition mostly above about 40%, no sharp cut-off; inactive = mostly below about 27%
SENP1 inh = human SENP1 catalytic domain inhibitors, primary screen, biochemical, FRET, uHTS; Sentrin-specific protease 1 (Homo sapiens), Q9P0U3; recombinant SENP1 catalytic domain, CyPet-SUMO1-YPet FRET cleavage; inhibition, % at 10 µM; 360,000 compounds, 0.21% hits; AID 624204, 2012;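 active = inhibition at least 30% at 10 µM, raw YFP signal under a set limit, fluorescence ratio 0.5 to 1.5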;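 also: 0% = enzyme with DMSO and 100% = no enzyme wells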
Target sequence (Q9P0U3 419-644 limits assumed): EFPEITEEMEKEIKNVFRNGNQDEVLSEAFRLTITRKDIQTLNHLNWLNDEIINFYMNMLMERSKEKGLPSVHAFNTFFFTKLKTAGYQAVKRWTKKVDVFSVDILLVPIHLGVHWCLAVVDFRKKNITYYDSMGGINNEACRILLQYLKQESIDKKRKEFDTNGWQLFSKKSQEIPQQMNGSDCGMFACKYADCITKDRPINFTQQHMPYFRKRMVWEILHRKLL
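Assay system: hSENP1 catalytic domain, recombinant. Amount: SENP1 enzyme, 20 pM final. Schedule: 50 min reaction, RT, dark. Technique: FRET, CFP and YFP emission. Control set: no-enzyme wells low, DMSO-plus-enzyme wells high control.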
SENP8 block-2 = SENP8 protease inhibitors, primary screen, biochemical, luminescence; Sentrin-specific protease 8 (Homo sapiens), Q96LD8; purified SENP8, Z-RLRGG-aminoluciferin cleavage; inhibition, % at 10 µM; 330,000 compounds, 1.2% hits; AID 2540, 2010; in the data active = inhibition above about 50%
SENP8 conf = SENP8 protease inhibitors, retest, confirmation, biochemical, luminescence, single concentration. inhibition, % at 12.5 µM. Recombinant SENP8, Z-RLRGG-aminoluciferin luminescence, 60 min. shares compounds with SENP7 inh. AID 488912, 2010. 6,200 compounds, 40% hits;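 active = mean inhibition across replicates above about 50%, limit read from the data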
SENP6 confirm = SENP6 protease inhibitors, confirmation, biochemical, luminescence, single concentration. 6,200 compounds, 58% hits. AID 488915, 2010. inhibition, % at 12.5 µM. recombinant SENP6, Z-RLRGG-aminoluciferin luminescence. shares compounds with SENP7 inh
SENP7 confirm = SENP7 protease inhibitors, retest, confirmation, biochemical, luminescence, single concentration | shares compounds with SENP7 inh | recombinant SENP7, Z-RLRGG-aminoluciferin luminescence, 40 min | inhibition, % at 12.5 µM | 6,200 compounds, 69% hits | AID 488917, 2010
Casp3 SENP sel = caspase-3 protease inhibitors, confirmation, selectivity assay for SENP inhibitor project, biochemical, single concentration | 6,200 compounds, 60% hits | shares compounds with SENP7 inh | purified caspase-3, Z-DEVD-aminoluciferin luminescence, 60 min | inhibition, % at 12.5 µM;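 active = mean inhibition above about 50%, limit read from the data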;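 also: plate controls were enzyme with DMSO for no effect and wells without caspase-3 for full effect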
SENP luc ctr = interferes with luciferase luminescence in SENP counter-screen; shares compounds with SENP7 inh; Pre-incubated SENP8/Z-RLRGG-aminoluciferin, luciferase luminescence interference; inhibition, % at 12.5 µM; 6,200 compounds, 39% hits; AID 488919;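 active = mean inhibition above about 50% when retested at one dose, limit read from the data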;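 also: plate controls were DMSO wells with completed reaction for no effect and substrate without enzyme for full effect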
Numbers without * were called inactive; nt = no result shown.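 The calls were made as follows, unless noted: active = mean inhibition above about 50% in the one-dose retest (limit read from the data); inactive = the rest.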

SMILES	SENP6 inh	SENP7 inh	SENP8 block-1	SENP1 inh	SENP8 block-2	SENP8 conf	SENP6 confirm	SENP7 confirm	Casp3 SENP sel	SENP luc ctr
CCN1CCN(C(=O)CN(c2ccc(F)cc2)S(=O)(=O)c2ccc(OC)c(OC)c2)CC1	9	5	11	2	0	nt	nt	nt	nt	nt
COc1cccc(NC(=O)n2ncc3c(C)cccc32)c1	99*	100*	20	2	95*	100*	101*	103*	99*	98*
N/C(=N\OC(=O)c1ccc(Br)o1)c1ccccn1	50*	88*	15	2	64*	86*	85*	97*	94*	57*
Cc1cccc(N=Nc2cnc(N)s2)c1	55*	47	12	-2	18	52*	44	70*	24	22
Cc1cc(/C=C2/C(=O)NN(c3ccccc3)C2=O)c(C)n1-c1cccc(O)c1	80*	65*	29	0	66*	68*	73*	93*	67*	11
O=C(O)c1ccc(COc2cccc(CO)c2)cc1	74*	86*	16	2	64*	1	70*	93*	93*	74*
Oc1cc2ccccc2cc1-c1n[nH]c(=S)o1	91*	75*	-275	3	94*	98*	98*	101*	96*	96*
COc1ccc(C(=O)O/N=C(\N)c2ccccn2)c(OC)c1	22	32	3	0	8	nt	nt	nt	nt	nt
COc1cc(/C=N/NC(=O)c2cc(C)oc2C)ccc1O	-5	-1	-36	0	-11	nt	nt	nt	nt	nt
O=C(CSC(=S)N1CCCC1)c1ccccc1	64*	54*	-9	4	28	52*	52*	78*	70*	56*
CC(C)(C)CNc1cc(N2CCCC2)ccc1[N+](=O)[O-]	1	-1	26	3	-5	nt	nt	nt	nt	nt
Cc1cccc(/C(N)=N/OC(=O)Cc2ccccc2)c1	8	-13	2	1	-12	nt	nt	nt	nt	nt
O=C(O)c1cc2nc3c(c(C(F)(F)F)n2n1)CCc1ccccc1-3	72*	6	-50	-2	3	-21	-14	-8	-7	-5
COc1cc(NCc2ccccc2O)c2ncccc2c1	1	-6	-23	-37	-9	nt	nt	nt	nt	nt
CN(C)c1ccc(/C=C2\CCCCC2=O)cc1	62*	63*	-24	-79	48	46	62*	81*	60*	29
CC(C)c1ccc(-c2nc3ccccc3s2)cc1	98*	100*	-7	1	98*	98*	100*	102*	97*	97*
Cc1cc(C)nc(NC(=O)/C=C/c2ccc(Cl)cc2Cl)c1	76*	59*	15	-3	62*	10	18	79*	34	11
CC(C)c1nc(SCC(=O)Nc2ccc3c(c2)OCCO3)n[nH]1	0	7	8	0	3	nt	nt	nt	nt	nt
COc1ccccc1-c1nnc(-c2ccc(N3CCOCC3)cc2)o1	-29	-4	-269	-2	-8	nt	nt	nt	nt	nt
COC(=O)c1c(NC(=O)c2ccc(C)o2)sc2c1CCCCC2	-19	-4	-294	-4	-12	nt	nt	nt	nt	nt
COC(=O)C1CCN(C(=O)CN2C(=O)NC3(CCC(C)CC3)C2=O)CC1 (centres undefined)	8	4	20	1	-1	nt	nt	nt	nt	nt
O=C(NCCc1ccccc1F)c1ccc2c(c1)OCCO2	92*	89*	-3	0	80*	89*	89*	98*	94*	89*
CSc1nsc2nc(=O)c(/C=C3\C=Nc4ccccc43)c(N)n12	86*	39	-7	-102	72*	69*	72*	92*	41	76*
CCOC(=O)c1ccccc1NC(=O)COC(=O)c1cc([N+](=O)[O-])ccc1N1CCOCC1	2	-2	14	0	-10	nt	nt	nt	nt	nt
O=C(COC(=O)CCN1C(=O)C2CC=CCC2C1=O)Nc1ccc([N+](=O)[O-])cc1 (centres undefined)	-30	-6	30	0	-9	nt	nt	nt	nt	nt
SMILES	SENP6 inh	SENP7 inh	SENP8 block-1	SENP1 inh	SENP8 block-2	SENP8 conf	SENP6 confirm	SENP7 confirm	Casp3 SENP sel	SENP luc ctr
Cc1ccc(S(=O)(=O)N2CCCC2)cc1C(=O)NCCOc1ccccc1	-9	1	7	0	0	nt	nt	nt	nt	nt
O=C(CCc1nnc(CCCc2ccccc2)o1)NCCCC1CCCC1	-13	1	-9	2	1	nt	nt	nt	nt	nt
O=C(c1ccccc1)c1ccc2cc(O)ccc2c1	99*	96*	-25	3	96*	7	99*	102*	92*	97*
Fc1ccc(/C=N/Nc2ccccn2)cc1	66*	64*	11	1	46	30	42	82*	56*	42
Cc1ccccc1NC(=O)Nc1ccc2c(c1)OCO2	91*	96*	6	1	79*	23	74*	25	92*	2
Fc1ccc(-c2csc(Nc3ccccn3)n2)cc1	87*	90*	8	-2	83*	91*	92*	100*	70*	58*
Cc1occc1C(=O)/C(C#N)=C/c1ccc(O)c(Br)c1	98*	93*	18	-26	97*	98*	100*	103*	97*	97*
CCOC(=O)c1cc(OCC)c2c(ccc3cc(OC)ccc32)n1	nt	nt	-474	-1	nt	nt	nt	nt	nt	nt
